Results on one molecule are retold here after ChEMBL document CHEMBL3627597, “Synthesis of Fluorine-Containing Phosphodiesterase 10A (PDE10A) Inhibitors and the In Vivo Evaluation of F-18 Labeled PDE10A PET Tracers in Rodent and Nonhuman Primate” (J Med Chem, 2015).

The subject of series [1] is Nucleic Acid. Kind of series: Ratio of drug level in striatum to occipital in cynomolgus monkey at 185 to 259 MBq, iv measured at 70 mins by micro PET image analysis. The note with it: in vivo. The series is classed as ADME, organism-based, Macaca fascicularis. The method, boiled down: (§1)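 Adult male cynomolgus macaques (~4–6 kg), three independent PET studies per tracer on a microPET Focus 220. Animals fasted 12 h and anesthetized with ketamine (10 mg/kg) plus glycopyrrolate (0.13 mg/kg) i.m. A 10 min positioning transmission scan and a 45 min attenuation transmission scan were run, then a 3 h dynamic emission scan after venous tracer injection. Regional TACs came from ROIs, expressed as SUV (body weight, injected dose).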

Series [2] has as its system Nucleic Acid. The series can be described thus: Ratio of drug level in striatum to white matter in cynomolgus monkey at 185 to 259 MBq, iv measured at 40 mins by micro PET image analysis. The class given is ADME, organism-based, Macaca fascicularis. Conditions: in vivo; call rule not given here. In short, it runs like this:
as §1

For series [3], the system named is Nucleic Acid. Kind of series: Ratio of drug level in striatum to white matter in cynomolgus monkey at 185 to 259 MBq, iv measured at 70 mins by micro PET image analysis. The series is classed as ADME, organism-based, Macaca fascicularis. The note with it: in vivo. In short, it runs like this: as §1
Series [4] relates to Liver. Kind of series: Biodistribution in Sprague-Dawley rat liver at 1.48 to 2.22 MBq, iv measured at 30 mins by gamma counting analysis. The note with it: in vivo, 0.5 h. The series is classed as ADME, organism-based. In short, it runs like this: (§2)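 Male Sprague-Dawley rats (250 - 400 g), tail-vein injection of 1.48 - 2.22 MBq radiotracer under 2.5% isoflurane in oxygen; n=4 per time point, euthanized at 5, 30 and 60 min p.i. Brain regions obtained by gross dissection; peripheral tissues collected. Samples weighed, gamma-counted against a diluted-injectate standard; %ID/g calculated.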

The test system of series [5] is Nucleic Acid. The series can be described thus: Ratio of drug level in striatum to cerebellum in cynomolgus monkey at 185 to 259 MBq, iv measured at 40 mins by micro PET image analysis. The note with it: in vivo. The class given is ADME, organism-based, Macaca fascicularis. The method, boiled down: as §1
Series [6] in a line: Metabolic stability in cynomolgus monkey plasma assessed as compound remaining at 185 to 259 MBq, iv measured at 90 mins by HPLC analysis. The series is classed as ADME, organism-based, Macaca fascicularis. The note with it: read-out: Stability. The method, boiled down: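 Arterial blood (~1.5 mL) drawn at 2, 15, 30, 60 and 90 min p.i. into heparinized syringes, then centrifuged to plasma. Plasma deproteinated with 2 parts ice-cold methanol. Extract run on C-18 HPLC, MeCN/0.1 M ammonium formate pH 4.5, 0.9 mL/min, UV 254 nm. 1-min fractions over 16 min were well-counted and decay-corrected; parent percentage taken from recovered activity.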

The test system of another series is Blood. The series can be described thus: Biodistribution in Sprague-Dawley rat blood at 1.48 to 2.22 MBq, iv measured at 30 mins by gamma counting analysis. The note with it: in vivo, 0.5 h. The class given is ADME, organism-based. In short, it runs like this: as §2
Series [7] relates to Nucleic Acid. The series can be described thus: Ratio of drug level in striatum to midbrain region in cynomolgus monkey at 185 to 259 MBq, iv measured at 70 mins by micro PET image analysis. The note with it: in vivo. The series is classed as ADME, organism-based, Macaca fascicularis, Brain. The method, boiled down: as §1
The subject of another series is Striatum. Kind of series: Biodistribution in Sprague-Dawley rat striatum at 1.48 to 2.22 MBq, iv measured at 30 mins by gamma counting analysis. The class given is ADME, organism-based. Conditions: in vivo, 0.5 h. In short, it runs like this: as §2
In series [8] the test system is Nucleic Acid. The series can be described thus: Ratio of drug level in striatum to hippocampus in cynomolgus monkey at 185 to 259 MBq, iv measured at 40 mins by micro PET image analysis. The series is classed as ADME, organism-based, Macaca fascicularis. Conditions: in vivo. In short, it runs like this: as §1
The subject of series [9] is Liver. The series can be described thus: Biodistribution in Sprague-Dawley rat liver at 1.48 to 2.22 MBq, iv measured at 5 mins by gamma counting analysis. Conditions: in vivo. The series is classed as ADME, organism-based. In short, it runs like this:
as §2

The subject of series [10] is Nucleic Acid. The series can be described thus: Ratio of drug level in striatum to cortex in Sprague-Dawley rat at 1.48 to 2.22 MBq, iv measured at 5 to 30 mins by gamma counting analysis. The series is classed as ADME, organism-based. Conditions: in vivo. The method, boiled down:
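Striatum, cerebellum and cortex obtained by gross dissection from Sprague-Dawley rats (250 - 400 g, n=4 per time point) after tail-vein injection of 1.48 - 2.22 MBq under isoflurane anesthesia. Tissues weighed and gamma-counted with an injectate standard to give %ID/g; ratios taken from striatal versus non-target uptake.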

In another series the test system is Brain. Kind of series: Biodistribution in Sprague-Dawley rat brain at 1.48 to 2.22 MBq, iv measured at 5 mins by gamma counting analysis. The class given is ADME, organism-based. The note with it: in vivo. The method, boiled down:
as §2

In the next series the test system is Kidney. The series can be described thus: Biodistribution in Sprague-Dawley rat kidney at 1.48 to 2.22 MBq, iv measured at 5 mins by gamma counting analysis. The class given is ADME, organism-based. Conditions: in vivo. The method, boiled down:
as §2

For series [11], the system named is Nucleic Acid. The series can be described thus: Ratio of drug level in striatum to temporal region in cynomolgus monkey at 185 to 259 MBq, iv measured at 70 mins by micro PET image analysis. The class given is ADME, organism-based, Macaca fascicularis. Conditions: in vivo. The method, boiled down: as §1

In the case of `Cn1cc(-c2ccncc2)c(-c2ccc(OCc3nc4ccccc4cc3OCC[18F])cc2)n1`, the Ratio is > 5 with Nucleic Acid [1]; > 3 in the series with Nucleic Acid [2]; > 5 in the series on Nucleic Acid [3]; > 3 in the series with Nucleic Acid [5]; > 5 in the series on Nucleic Acid [7]; > 3 in the series with Nucleic Acid [8]. In addition, the Ratio in the series with Nucleic Acid [10] is on record as > 2; in the series with Nucleic Acid [11], > 5. Further, the Drug uptake in the series with Liver [4] is on record as 3.17 % ID/g; in the series on Blood, 0.306 % ID/g; with Striatum it was “Active”; in the series with Liver [9], 4.24 % ID/g; in the series with Brain, 0.092 % ID/g; in the series with Kidney, 1.789 % ID/g. Also, the remaining at 1.5 h in [6] is 45%.
